Reference: ChEMBL document CHEMBL1137365, “1,4,5,6-tetrahydropyrrolo[3,4-c]pyrazoles: identification of a potent Aurora kinase inhibitor with a favorable antitumor kinase inhibition profile” (J Med Chem, 2006)
The source made the active and inactive calls. The calls are words filed in the database; no cut-off is given here.

Experiments:
HCT-116 [1] = test: Cell cycle arrest in HCT116 cells by accumulation at G2/M phase; type: functional, cell-based; conditions: Homo sapiens
HCT-116 [2] = test: Antiproliferative activity against HCT116 cells; type: functional, cell-based; conditions: Homo sapiens
How it was run: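 HCT-116 human colon carcinoma cells; proliferation IC50 taken from dose-response curves, reported as the mean of at least three independent determinations.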

Aurora kinase A = biological target: T1, Aurora kinase A (Homo sapiens, UniProt O14965); test: Inhibition of Aurora A kinase
T1 sequence (O14965 whole entry): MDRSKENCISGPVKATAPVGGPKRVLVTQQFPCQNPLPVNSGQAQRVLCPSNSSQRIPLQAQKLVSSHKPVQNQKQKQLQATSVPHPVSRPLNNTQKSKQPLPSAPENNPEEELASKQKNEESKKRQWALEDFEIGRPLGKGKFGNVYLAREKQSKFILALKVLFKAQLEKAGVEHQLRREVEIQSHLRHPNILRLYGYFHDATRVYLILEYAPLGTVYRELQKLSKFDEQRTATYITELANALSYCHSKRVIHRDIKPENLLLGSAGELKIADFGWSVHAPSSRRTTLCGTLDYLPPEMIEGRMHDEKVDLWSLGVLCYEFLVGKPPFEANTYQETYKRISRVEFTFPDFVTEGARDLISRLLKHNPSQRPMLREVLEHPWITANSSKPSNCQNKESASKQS

Aurora kinase B = Aurora kinase B (Homo sapiens, UniProt Q96GD4); test: Inhibition of Aurora B kinase
Aurora kinase B, sequence (Q96GD4 whole entry): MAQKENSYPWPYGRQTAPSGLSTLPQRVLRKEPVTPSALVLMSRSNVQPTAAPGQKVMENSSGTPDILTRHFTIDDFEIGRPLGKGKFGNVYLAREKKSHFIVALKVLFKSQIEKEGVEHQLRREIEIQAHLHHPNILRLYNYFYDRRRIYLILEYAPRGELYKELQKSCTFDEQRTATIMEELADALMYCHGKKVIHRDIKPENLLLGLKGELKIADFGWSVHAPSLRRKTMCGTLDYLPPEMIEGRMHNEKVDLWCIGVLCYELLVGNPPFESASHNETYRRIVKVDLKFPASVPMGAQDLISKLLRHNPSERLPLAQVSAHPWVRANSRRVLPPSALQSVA
How it was run: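 Biochemical Aurora-B kinase inhibition; IC50 reported as the mean of at least three individual determinations.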

[3] = Aqueous solubility at pH 5.5; type: physicochemical
How it was run: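 Aqueous solubility measured on the hydrochloride salt at pH 5.5.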

HL-60 [4] = test: Antitumor activity against HL60 cells xenografted in SCID mouse at 7.5 to 30 mg/kg, iv after 5 days; type: functional; conditions: dose mg/kg 7.5-30
How it was run: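 SCID mice carrying HL-60 human tumor xenografts. Dosed iv twice daily for 5 days (bid × 5) at 7.5 to 30 mg/kg. Tumor growth inhibition followed over time.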

HL-60 [5] = test: Body weight loss of SCID mouse xenografted with HL60 cells at 30 mg/kg, iv after 5 days; type: functional
HCT-116 [6] = test: Inhibition of histone h3 phosphorylation in HCT116 cells by Western blot analysis; type: functional, cell-based; conditions: Homo sapiens
How it was run: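 HCT-116 cells probed by Western blot for histone H3 phosphorylated at serine 10. α-Tubulin antibody used as the loading control.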

A2780 = test: Antiproliferative activity against A2780 cells; type: functional, cell-based; conditions: Homo sapiens
MCF7 = test: Antiproliferative activity against MCF7 cells; type: functional, cell-based; conditions: Homo sapiens
How it was run: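 IC50 taken from dose-response curves of cell proliferation; each reported value is the mean of three or more independent curves.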

HeLa = test: Antiproliferative activity against HeLa cells; type: functional, cell-based; conditions: Homo sapiens
[7] = biological target: T2, Tyrosine-protein kinase ZAP-70 (Homo sapiens, UniProt P43403); test: Inhibition of ZAP70
T2 sequence (P43403 whole entry): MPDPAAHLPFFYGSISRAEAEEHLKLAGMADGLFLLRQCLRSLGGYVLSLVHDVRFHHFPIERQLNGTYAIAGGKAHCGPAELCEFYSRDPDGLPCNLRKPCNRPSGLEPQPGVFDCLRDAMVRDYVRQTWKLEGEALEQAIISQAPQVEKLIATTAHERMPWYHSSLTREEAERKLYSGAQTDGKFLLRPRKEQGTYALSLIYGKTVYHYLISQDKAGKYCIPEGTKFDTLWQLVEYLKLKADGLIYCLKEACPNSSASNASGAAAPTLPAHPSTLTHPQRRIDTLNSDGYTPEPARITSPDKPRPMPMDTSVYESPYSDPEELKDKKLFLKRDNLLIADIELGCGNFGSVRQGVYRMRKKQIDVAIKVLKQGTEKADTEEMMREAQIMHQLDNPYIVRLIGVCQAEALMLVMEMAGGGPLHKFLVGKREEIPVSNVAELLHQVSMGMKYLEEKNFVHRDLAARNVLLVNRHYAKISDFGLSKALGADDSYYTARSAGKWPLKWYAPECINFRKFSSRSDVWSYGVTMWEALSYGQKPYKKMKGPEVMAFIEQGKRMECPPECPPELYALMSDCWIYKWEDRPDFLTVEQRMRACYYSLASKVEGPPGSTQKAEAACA

[8] = Clearance in CD1 mouse at 10 mg/kg, iv; type: ADME, organism-based; design: dose 10 mg/kg, route intravenous; conditions: in vivo
How it was run: (§1)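 Plasma levels followed up to 6 h post-dose. Parameters estimated individually for three mice (M1–M3) and reported as mean and SD.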

[9] = AUC in CD1 mouse at 10 mg/kg, iv; type: ADME, organism-based; design: dose 10 mg/kg, route intravenous; conditions: plasma; how it was run: as §1
[10] = biological target: T3, 3-phosphoinositide-dependent protein kinase 1 (Homo sapiens, UniProt O15530); test: Inhibition of PDK1
T3 sequence (O15530 whole entry): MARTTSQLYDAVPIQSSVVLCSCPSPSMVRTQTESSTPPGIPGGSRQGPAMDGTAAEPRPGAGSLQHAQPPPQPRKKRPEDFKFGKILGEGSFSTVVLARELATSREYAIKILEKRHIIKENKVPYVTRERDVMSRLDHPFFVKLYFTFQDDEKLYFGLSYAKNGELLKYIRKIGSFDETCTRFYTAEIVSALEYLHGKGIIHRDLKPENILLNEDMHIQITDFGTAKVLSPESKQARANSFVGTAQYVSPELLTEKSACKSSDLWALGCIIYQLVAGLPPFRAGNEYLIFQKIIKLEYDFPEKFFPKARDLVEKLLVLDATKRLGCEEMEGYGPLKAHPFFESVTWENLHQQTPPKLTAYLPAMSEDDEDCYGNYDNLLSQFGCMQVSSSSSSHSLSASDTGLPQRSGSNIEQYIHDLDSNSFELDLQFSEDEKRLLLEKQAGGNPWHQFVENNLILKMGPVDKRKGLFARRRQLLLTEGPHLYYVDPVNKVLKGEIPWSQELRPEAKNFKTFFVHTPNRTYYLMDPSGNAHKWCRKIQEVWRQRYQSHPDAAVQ

[11] = Cmax in CD1 mouse at 10 mg/kg, iv; type: ADME, organism-based; design: dose 10 mg/kg, route intravenous; conditions: in vivo; how it was run: as §1
[12] = biological target: Serine/threonine-protein kinase NIM1 (Homo sapiens, UniProt Q8IY84); test: Inhibition of NIM1
Serine/threonine-protein kinase NIM1, sequence (Q8IY84 whole entry): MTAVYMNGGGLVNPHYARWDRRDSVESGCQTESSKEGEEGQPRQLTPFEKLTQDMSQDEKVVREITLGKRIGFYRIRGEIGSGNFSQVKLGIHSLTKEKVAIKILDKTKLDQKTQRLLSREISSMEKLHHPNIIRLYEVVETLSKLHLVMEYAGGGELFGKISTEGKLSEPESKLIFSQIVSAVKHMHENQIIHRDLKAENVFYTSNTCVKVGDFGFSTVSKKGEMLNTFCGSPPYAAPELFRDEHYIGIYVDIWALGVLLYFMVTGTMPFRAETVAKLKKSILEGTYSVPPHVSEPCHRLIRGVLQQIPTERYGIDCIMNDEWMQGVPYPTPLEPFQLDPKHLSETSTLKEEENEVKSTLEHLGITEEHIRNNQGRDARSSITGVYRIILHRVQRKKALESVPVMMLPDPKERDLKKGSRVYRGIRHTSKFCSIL

[13] = biological target: T4, Inhibitor of nuclear factor kappa-B kinase subunit beta (Homo sapiens, UniProt O14920); test: Inhibition of IKK2
T4 sequence (O14920 whole entry): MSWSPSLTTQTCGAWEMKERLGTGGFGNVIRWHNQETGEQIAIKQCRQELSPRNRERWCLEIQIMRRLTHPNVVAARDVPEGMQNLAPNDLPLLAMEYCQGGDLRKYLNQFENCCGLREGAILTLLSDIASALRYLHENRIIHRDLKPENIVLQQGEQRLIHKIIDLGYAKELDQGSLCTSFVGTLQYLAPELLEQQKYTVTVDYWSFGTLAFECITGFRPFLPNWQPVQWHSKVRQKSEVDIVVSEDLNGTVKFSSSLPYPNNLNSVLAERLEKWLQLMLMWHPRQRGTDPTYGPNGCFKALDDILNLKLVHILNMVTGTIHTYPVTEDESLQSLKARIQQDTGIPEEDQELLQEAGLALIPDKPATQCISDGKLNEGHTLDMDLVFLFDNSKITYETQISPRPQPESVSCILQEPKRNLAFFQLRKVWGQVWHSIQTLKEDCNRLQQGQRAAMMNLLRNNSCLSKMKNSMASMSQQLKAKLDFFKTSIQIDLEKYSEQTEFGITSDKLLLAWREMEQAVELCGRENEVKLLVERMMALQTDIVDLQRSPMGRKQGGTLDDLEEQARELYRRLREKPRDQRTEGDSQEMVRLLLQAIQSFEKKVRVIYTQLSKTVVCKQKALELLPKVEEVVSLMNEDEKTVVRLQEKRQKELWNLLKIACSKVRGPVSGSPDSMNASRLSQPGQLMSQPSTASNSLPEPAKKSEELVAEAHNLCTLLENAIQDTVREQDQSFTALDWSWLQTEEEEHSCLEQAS

[14] = Terminal half life in CD1 mouse at 10 mg/kg, iv; type: ADME, organism-based; design: dose 10 mg/kg, route intravenous; conditions: in vivo, read-out: beta t1/2 (converted); how it was run: as §1
[15] = Volume of distribution in CD1 mouse at 10 mg/kg, iv; type: ADME, organism-based; design: dose 10 mg/kg, route intravenous; conditions: in vivo, read-out: Vss; how it was run: as §1
[16] = biological target: T5, Serine/threonine-protein kinase SULU (Caenorhabditis elegans, UniProt P46549); test: Inhibition of SULU
T5 sequence (P46549 whole entry): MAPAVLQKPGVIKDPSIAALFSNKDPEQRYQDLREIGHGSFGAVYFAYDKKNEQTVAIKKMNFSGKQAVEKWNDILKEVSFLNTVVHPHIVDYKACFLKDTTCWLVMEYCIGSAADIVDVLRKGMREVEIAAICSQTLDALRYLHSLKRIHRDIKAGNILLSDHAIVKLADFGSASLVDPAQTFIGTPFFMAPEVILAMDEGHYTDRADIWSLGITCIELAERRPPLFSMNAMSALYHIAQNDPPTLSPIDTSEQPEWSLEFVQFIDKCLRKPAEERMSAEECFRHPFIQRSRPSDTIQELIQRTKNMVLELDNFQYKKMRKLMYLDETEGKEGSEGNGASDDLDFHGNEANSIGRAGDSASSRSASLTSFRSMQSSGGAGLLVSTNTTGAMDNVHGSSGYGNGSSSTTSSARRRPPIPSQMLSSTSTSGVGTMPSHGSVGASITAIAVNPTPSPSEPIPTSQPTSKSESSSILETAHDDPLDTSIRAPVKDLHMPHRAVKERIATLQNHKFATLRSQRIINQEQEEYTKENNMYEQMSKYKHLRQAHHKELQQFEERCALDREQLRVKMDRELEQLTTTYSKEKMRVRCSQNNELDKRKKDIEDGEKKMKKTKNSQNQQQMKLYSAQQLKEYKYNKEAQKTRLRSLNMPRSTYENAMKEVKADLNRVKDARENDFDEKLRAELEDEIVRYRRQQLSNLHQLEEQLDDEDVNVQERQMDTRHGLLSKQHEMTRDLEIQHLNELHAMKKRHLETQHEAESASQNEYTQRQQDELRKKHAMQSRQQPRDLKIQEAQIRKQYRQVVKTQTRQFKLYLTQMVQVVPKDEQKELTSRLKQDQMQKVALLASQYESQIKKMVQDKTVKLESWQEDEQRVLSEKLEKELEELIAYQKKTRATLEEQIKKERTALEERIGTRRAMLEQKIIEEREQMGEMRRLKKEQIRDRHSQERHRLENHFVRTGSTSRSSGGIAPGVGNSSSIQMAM

Aurora kinase C = biological target: T6, Aurora kinase C (Homo sapiens, UniProt Q9UQB9); test: Inhibition of Aurora C kinase
T6 sequence (Q9UQB9 whole entry): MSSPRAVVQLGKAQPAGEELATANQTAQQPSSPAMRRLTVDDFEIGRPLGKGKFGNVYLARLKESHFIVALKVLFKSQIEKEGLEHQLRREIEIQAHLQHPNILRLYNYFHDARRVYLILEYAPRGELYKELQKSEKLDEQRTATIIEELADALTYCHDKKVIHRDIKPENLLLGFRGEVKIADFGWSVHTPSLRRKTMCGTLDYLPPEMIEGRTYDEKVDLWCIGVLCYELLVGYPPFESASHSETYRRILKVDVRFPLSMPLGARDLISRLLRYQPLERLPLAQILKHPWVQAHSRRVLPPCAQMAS

[17] = biological target: Vascular endothelial growth factor receptor 3 (Homo sapiens, UniProt P35916); test: Inhibition of VEGFR3
Vascular endothelial growth factor receptor 3, sequence (P35916 whole entry): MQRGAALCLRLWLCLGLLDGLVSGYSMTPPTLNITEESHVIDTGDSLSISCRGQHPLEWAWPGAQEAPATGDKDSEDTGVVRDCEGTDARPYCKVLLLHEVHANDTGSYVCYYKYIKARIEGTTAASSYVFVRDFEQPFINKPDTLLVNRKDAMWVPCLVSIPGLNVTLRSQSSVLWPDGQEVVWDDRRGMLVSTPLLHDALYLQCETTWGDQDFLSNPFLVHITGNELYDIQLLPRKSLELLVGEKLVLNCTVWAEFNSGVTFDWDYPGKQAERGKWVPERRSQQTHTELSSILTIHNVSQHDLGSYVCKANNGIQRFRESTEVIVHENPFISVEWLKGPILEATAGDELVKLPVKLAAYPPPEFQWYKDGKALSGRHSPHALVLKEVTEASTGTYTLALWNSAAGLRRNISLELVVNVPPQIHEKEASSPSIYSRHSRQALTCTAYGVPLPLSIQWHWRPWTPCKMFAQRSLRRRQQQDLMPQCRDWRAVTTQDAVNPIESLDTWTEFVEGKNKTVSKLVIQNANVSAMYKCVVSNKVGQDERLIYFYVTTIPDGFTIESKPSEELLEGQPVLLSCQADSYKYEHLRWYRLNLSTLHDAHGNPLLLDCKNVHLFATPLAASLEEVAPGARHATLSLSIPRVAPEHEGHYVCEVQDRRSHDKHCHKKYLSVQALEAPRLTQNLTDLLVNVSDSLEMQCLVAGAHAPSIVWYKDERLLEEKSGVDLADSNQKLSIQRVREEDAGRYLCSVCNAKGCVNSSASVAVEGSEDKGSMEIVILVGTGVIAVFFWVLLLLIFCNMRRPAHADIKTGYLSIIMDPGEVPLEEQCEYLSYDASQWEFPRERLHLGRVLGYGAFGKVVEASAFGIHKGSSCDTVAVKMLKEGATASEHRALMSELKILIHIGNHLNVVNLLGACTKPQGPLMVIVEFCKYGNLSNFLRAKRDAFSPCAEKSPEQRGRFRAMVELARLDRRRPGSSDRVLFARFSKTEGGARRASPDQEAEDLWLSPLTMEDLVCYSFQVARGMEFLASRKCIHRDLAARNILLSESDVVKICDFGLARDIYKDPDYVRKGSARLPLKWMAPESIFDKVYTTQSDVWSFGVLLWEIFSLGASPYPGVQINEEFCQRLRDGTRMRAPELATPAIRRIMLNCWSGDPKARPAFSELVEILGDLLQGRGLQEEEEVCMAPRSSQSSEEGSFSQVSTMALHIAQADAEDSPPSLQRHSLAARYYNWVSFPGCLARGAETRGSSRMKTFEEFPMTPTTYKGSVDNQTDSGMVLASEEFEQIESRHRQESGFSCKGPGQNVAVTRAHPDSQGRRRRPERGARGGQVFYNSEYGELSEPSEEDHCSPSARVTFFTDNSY

CN1CCN(c2ccc(C(=O)Nc3n[nH]c4c3CN(C(=O)Cc3ccccc3)C4)cc2)CC1
EC50 (HCT-116 [1]): 0.5 µM
IC50 (HCT-116 [2]): 0.22 µM
IC50 (Aurora kinase A): 0.13 µM

C[C@H](C(=O)N1Cc2n[nH]c(NC(=O)c3ccc(N4CCN(C)CC4)cc3)c2C1)c1ccccc1
IC50 (Aurora kinase B): 1.21 µM
IC50 (Aurora kinase A): 0.452 µM

CN1CCN(c2ccc(C(=O)Nc3n[nH]c4c3CN(C(=O)[C@H](F)c3ccccc3)C4)cc2)CC1
EC50 (HCT-116 [1]): 0.11 µM
IC50 (Aurora kinase B): 0.3 µM
IC50 (HCT-116 [2]): 0.05 µM
IC50 (Aurora kinase A): 0.009 µM

CN1CCN(c2ccc(C(=O)Nc3n[nH]c4c3CN(C(=O)[C@H](O)c3ccccc3)C4)cc2)CC1
EC50 (HCT-116 [1]): > 0.2 µM
IC50 (Aurora kinase B): 0.048 µM
IC50 (HCT-116 [2]): 0.097 µM
IC50 (Aurora kinase A): 0.006 µM

C[C@@H](C(=O)N1Cc2[nH]nc(NC(=O)c3ccc(N4CCN(C)CC4)cc3)c2C1)c1ccccc1
EC50 (HCT-116 [1]): 0.1 µM
IC50 (Aurora kinase B): 0.099 µM
IC50 (HCT-116 [2]): 0.021 µM
IC50 (Aurora kinase A): 0.024 µM

CO[C@@H](C(=O)N1Cc2n[nH]c(NC(=O)c3ccc(N4CCN(C)CC4)cc3)c2C1)c1ccccc1.Cl
solubility [3]: > 15 mg/mL

CO[C@@H](C(=O)N1Cc2[nH]nc(NC(=O)c3ccc(N4CCN(C)CC4)cc3)c2C1)c1ccccc1 [DANUSERTIB]
TGI (HL-60 [4]): 98%
EC50 (HCT-116 [1]): 0.08 µM
Activity (HL-60 [5]): 16%
Activity (HCT-116 [6]): Active
IC50 (A2780): 0.028 µM
IC50 (HCT-116 [2]): 0.031 µM
IC50 (MCF7): 0.08 µM
IC50 (HeLa): 0.14 µM

CO[C@@H](C(=O)N1Cc2n[nH]c(NC(=O)c3ccc(N4CCN(C)CC4)cc3)c2C1)c1ccccc1 [DANUSERTIB]
IC50 [7]: > 10 µM
clearance [8]: 60 mL/min/kg
AUC [9]: 6.5 µM·h
IC50 [10]: > 10 µM
Cmax [11]: 9.6 µM
IC50 [12]: > 10 µM
IC50 [13]: > 10 µM
half-life [14]: 1.4 h
Vd [15]: 3.7 L/kg
IC50 [16]: > 10 µM
IC50 (Aurora kinase C): 0.061 µM
IC50 [17]: 0.161 µM
